One assay deals with FaDu. Nature of the assay: Growth inhibition against human pharynx FADU cell line. It is filed as functional.
In the next assay the test system is NCI-H460. The experiment in a line: Growth inhibition against human lung-NSC NCI-H460 cell line. It is filed as functional.
For a further assay, the system named is DU-145. The experiment in a line: Growth inhibition against human prostate cell line (DU-145). It is filed as functional.
For a further assay, the system named is SW-1736. Nature of the assay: Growth inhibition against human thyroid cell line( SW 1736). It is filed as functional.
Another assay has as its system P388. The experiment in a line: Effective dose against murine P388 leukemia cell line. The settings on record: Mus musculus, read-out: ED50 (the source's name). It is filed as functional.
The target in the next assay is Tubulin beta-1 chain (Homo sapiens, UniProt Q9H4B7). The experiment in a line: Inhibition of tubulin polymerization upon incubation for 20 min at 30 degree C. An outline of the steps:
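Purified tubulin at 10 µM (1.0 mg/mL) in 0.8 M monosodium glutamate, pH 6.6, with 4% (v/v) DMSO and varying compound concentrations. Preincubated 15 min at 37 °C, chilled on ice, then GTP (0.4 mM) added. Warmed from 0 °C to 30 °C, and assembly followed 20 min by turbidity at 350 nm. IC50 interpolated; at least two determinations; SD reported.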

For the next assay, the system named is SK-N-SH. Nature of the assay: Growth inhibition against human neuroblastoma cell line (SK-N-SH). It is filed as functional.
For a further assay, the system named is BXPC-3. The experiment in a line: Growth inhibition against human pancreas carcinoma cell line (BxPC-3). It is filed as functional.
The test system of assay [1] is Neisseria gonorrhoeae. The experiment in a line: Minimum inhibitory concentration against Neisseria gonorrhoeae was determined in the disk diffusion assay; value ranges from 50-100 ug/disk. It is filed as functional.
In assay [2] the test system is Neisseria gonorrhoeae. Nature of the assay: Minimum inhibitory concentration against Neisseria gonorrhoeae was determined in the disk diffusion assay; value ranges from 12.5-25 ug/disk. It is filed as functional.
The subject of another assay is Micrococcus luteus. Nature of the assay: Minimum inhibitory concentration against Micrococcus luteus was determined in the disk diffusion assay; value ranges from 12.5-25 ug/disk. It is filed as functional.

Values after ≈ are worked out from the molar mass of the structure shown. A value given as a limit tells only on which side of the number the result lay.

Sequence of Tubulin beta-1 chain (Q9H4B7 whole entry): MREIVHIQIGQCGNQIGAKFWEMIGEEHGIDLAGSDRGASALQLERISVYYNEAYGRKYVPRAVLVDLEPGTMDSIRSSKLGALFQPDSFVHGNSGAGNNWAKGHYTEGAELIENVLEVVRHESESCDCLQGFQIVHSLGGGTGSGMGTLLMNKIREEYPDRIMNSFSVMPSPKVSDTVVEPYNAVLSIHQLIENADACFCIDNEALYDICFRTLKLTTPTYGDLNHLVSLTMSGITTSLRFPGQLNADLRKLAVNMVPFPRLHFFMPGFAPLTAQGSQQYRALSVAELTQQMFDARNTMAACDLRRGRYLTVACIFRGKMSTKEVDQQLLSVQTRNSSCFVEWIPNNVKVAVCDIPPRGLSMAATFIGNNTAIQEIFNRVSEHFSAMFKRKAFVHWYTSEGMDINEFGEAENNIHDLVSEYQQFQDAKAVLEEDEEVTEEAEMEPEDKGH

In the case of `COc1ccc(/C=C\c2cc(OC)c(OC)c(OC)c2)cc1OCCOS(C)(=O)=O`, the concentration for 50% growth inhibition (GI50) in the assay with FaDu was determined as 0.41 µg/mL (≈ 0.935 µM); in the assay with NCI-H460, 0.42 µg/mL (≈ 0.958 µM); with DU-145, 0.59 µg/mL (≈ 1.35 µM); in the assay with SW-1736, 1 µg/mL (≈ 2.28 µM); in the assay with SK-N-SH it was 3 µg/mL (≈ 6.84 µM); with BXPC-3, 2.7 µg/mL (≈ 6.16 µM). Besides, in the assay on P388, the EC50 was 2.87 µg/mL (≈ 6.55 µM). The IC50 on Tubulin beta-1 chain was > 40 µM.

Take `COc1ccc(/C=C\c2cc(OC)c(OC)c(OC)c2)cc1N`: the GI50 was found to be 0.00053 µg/mL (≈ 0.00168 µM) in the assay on FaDu; 0.00033 µg/mL (≈ 0.00105 µM) in the assay on NCI-H460; 0.00033 µg/mL (≈ 0.00105 µM) with DU-145; 0.0008 µg/mL (≈ 0.00254 µM) with SW-1736; 0.00023 µg/mL (≈ 0.000729 µM) with SK-N-SH; 0.00043 µg/mL (≈ 0.00136 µM) in the assay on BXPC-3. Besides, in the assay with P388, the EC50 was > 0.01 µg/mL.

For `COc1ccc(/C=C\c2cc(OC)c(OC)c(OC)c2)cc1OCCO`, the GI50 stood at 0.069 µg/mL (≈ 0.191 µM) in the assay on FaDu; 0.14 µg/mL (≈ 0.388 µM) with NCI-H460; 0.32 µg/mL (≈ 0.888 µM) with DU-145; 0.28 µg/mL (≈ 0.777 µM) with SW-1736; 0.028 µg/mL (≈ 0.0777 µM) with SK-N-SH; 0.045 µg/mL (≈ 0.125 µM) with BXPC-3. Further, in the assay on Neisseria gonorrhoeae [1], the MIC is recorded as 100 ug/disk. Further, the EC50 with P388 turned out to be 0.195 µg/mL (≈ 0.541 µM). At Tubulin beta-1 chain, the half-inhibitory concentration (IC50) amounted to 2.8 µM.

In the case of `COc1ccc(/C=C\c2cc(OC)c(O)c(OC)c2)cc1O`, the GI50 in the assay on FaDu is 0.23 µg/mL (≈ 0.761 µM); in the assay with NCI-H460 it was 0.74 µg/mL (≈ 2.45 µM); with DU-145, 0.17 µg/mL (≈ 0.562 µM); in the assay with SW-1736, 3.4 µg/mL (≈ 11.2 µM); in the assay on SK-N-SH, 0.19 µg/mL (≈ 0.628 µM); in the assay with BXPC-3, > 4 µg/mL. In addition, in the assay with Neisseria gonorrhoeae [2], the MIC stood at 25 ug/disk. Also, the EC50 with P388 is 0.25 µg/mL (≈ 0.827 µM).

As to `COc1ccc(/C=C\c2cc(OC)c(OC)c(OC)c2)cc1OCCN(C)C.Cl`, the GI50 in the assay on FaDu is 0.47 µg/mL; in the assay on NCI-H460 it was 0.34 µg/mL; in the assay with DU-145, 0.38 µg/mL; in the assay on SW-1736, 0.64 µg/mL; in the assay on SK-N-SH, 0.21 µg/mL; in the assay with BXPC-3, > 10 µg/mL. In the assay on P388, the EC50 worked out at 0.523 µg/mL. Further, the IC50 at Tubulin beta-1 chain is > 40 µM.

`COc1ccc(/C=C\c2cc(OC)c(OC)c(OC)c2)cc1OCCN1CCN(C)CC1.Cl.Cl`: the GI50 in the assay with FaDu was 2.9 µg/mL; in the assay on NCI-H460, 3.4 µg/mL; in the assay with DU-145, 4.1 µg/mL; in the assay with SW-1736 it was > 10 µg/mL; with SK-N-SH it was 2.8 µg/mL; in the assay on BXPC-3 it was > 10 µg/mL. Further, the EC50 in the assay with P388 was determined as 1.6 µg/mL. Besides, on Tubulin beta-1 chain, the half-inhibitory concentration (IC50) was > 40 µM.

As for `COc1ccc(/C=C\c2cc(OC)c(OC)c(OC)c2)cc1OCCn1cccc1.Cl`, the GI50 in the assay on FaDu was determined as 0.003 µg/mL; in the assay on NCI-H460, 0.0033 µg/mL; in the assay with DU-145, 0.56 µg/mL; in the assay with SW-1736 it was 4.9 µg/mL; in the assay on SK-N-SH, 0.0064 µg/mL; in the assay with BXPC-3, 2.3 µg/mL. The EC50 with P388 was determined as 0.0232 µg/mL. Further, the IC50 at Tubulin beta-1 chain was 20 µM.

As to `COc1ccc(/C=C\c2cc(OC)c(OC)c(OC)c2)cc1OCCN1CCOCC1.Cl`, the 50% growth inhibitory concentration (GI50) in the assay on FaDu amounted to 0.53 µg/mL; with NCI-H460 it was 0.41 µg/mL; with DU-145 it was 0.4 µg/mL; in the assay with SW-1736, 0.97 µg/mL; in the assay with SK-N-SH it was 0.22 µg/mL; in the assay with BXPC-3, 2.9 µg/mL. In the assay with Neisseria gonorrhoeae [1], this molecule had an MIC of 100 ug/disk. The EC50 in the assay on P388 was 0.634 µg/mL. Moreover, the concentration for half-maximal inhibition (IC50) against Tubulin beta-1 chain is > 40 µM.

Take `COc1ccc(/C=C\c2cc(OC)c(OC)c(OC)c2)cc1OCCN1CCCCC1.Cl`: the GI50 was 4.2 µg/mL with FaDu; 3.3 µg/mL in the assay with NCI-H460; 3.4 µg/mL with DU-145; 5.1 µg/mL with SW-1736; 1.6 µg/mL with SK-N-SH; > 10 µg/mL in the assay with BXPC-3. Moreover, the EC50 in the assay with P388 amounted to 0.348 µg/mL. Moreover, the IC50 against Tubulin beta-1 chain was > 40 µM.

For `COc1ccc(/C=C\c2cc(OC)c(OC)c(OC)c2)cc1OCCn1ccnc1.Cl`, the GI50 in the assay on FaDu stood at 0.67 µg/mL; with NCI-H460, 0.56 µg/mL; in the assay with DU-145, 1.5 µg/mL; in the assay with SW-1736, 1.5 µg/mL; in the assay with SK-N-SH, 0.31 µg/mL; in the assay on BXPC-3 it was 0.82 µg/mL. In addition, the MIC with Micrococcus luteus was 25 ug/disk; in the assay with Neisseria gonorrhoeae [1], 100 ug/disk. For the same molecule, in the assay with P388, the EC50 came out at 19 µg/mL. The IC50 against Tubulin beta-1 chain was 7.6 µM.

In the case of `COc1ccc(/C=C\c2cc(OC)c(OC)c(OC)c2)cc1O` [COMBRETASTATIN A4], the GI50 in the assay on FaDu is 0.00065 µg/mL (≈ 0.00205 µM); in the assay with NCI-H460 it was 0.00056 µg/mL (≈ 0.00177 µM); in the assay with DU-145, 0.00076 µg/mL (≈ 0.0024 µM); in the assay with SW-1736 it was 0.00026 µg/mL (≈ 0.000822 µM); in the assay with SK-N-SH, 0.00026 µg/mL (≈ 0.000822 µM); in the assay on BXPC-3, > 0.1 µg/mL. In the assay with P388, the EC50 is 0.0026 µg/mL (≈ 0.00822 µM).

On to `COc1ccc(/C=C\c2cc(OC)c(OC)c(OC)c2)cc1OP(=O)([O-])[O-].[Na+].[Na+]` [FOSBRETABULIN DISODIUM], for which the GI50 in the assay with FaDu amounted to 0.00045 µg/mL; in the assay with NCI-H460 it was 0.00035 µg/mL; in the assay on DU-145, 0.00072 µg/mL; with SW-1736 it was 0.00061 µg/mL; with SK-N-SH, 0.00025 µg/mL; in the assay on BXPC-3 it was 0.23 µg/mL. Moreover, in the assay with P388, the EC50 is 0.0029 µg/mL.

Source of the values: ChEMBL document CHEMBL1139543, “Antineoplastic agents. 445. Synthesis and evaluation of structural modifications of (Z)- and (E)-combretastatin A-41” (J Med Chem, 2005).
